The target of data set [1] is T1, Bromodomain-containing protein 4 (Homo sapiens, UniProt O60885). Description: Inhibition of BRD4 BD2 (unknown origin) measured by TR-FRET assay. On the technique in general: Time-resolved FRET reads energy transfer from a long-lived donor to a nearby acceptor.
The target of data set [2] is T1, Bromodomain-containing protein 4. Description: Inhibition of BRD4 BD1 (unknown origin) measured by TR-FRET assay.
The target of a further data set is C-C motif chemokine 2 (Homo sapiens, UniProt P13500). Description: Inhibition of MCP-1 in LPS-stimulated human whole blood incubate for 24 hrs by immuno assay. The data set is classed as tissue-based.
Chain of C-C motif chemokine 2 (P13500 whole entry): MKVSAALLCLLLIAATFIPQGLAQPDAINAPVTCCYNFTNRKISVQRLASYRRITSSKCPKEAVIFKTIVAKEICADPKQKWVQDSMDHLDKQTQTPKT
Data set [3] is described as follows: Lipophilicity, logD of compound at pH 7.4 by Chromatography. Conditions: buffer. The data set is classed as physicochemical.
Data set [4] can be described thus: Artificial membrane permeability of the compound. The data set is classed as ADME. The conditions noted are these: PAMPA; read-out: permeability. For orientation: The PAMPA barrier holds no transporters, so it reflects passive diffusion.
Data set [5] in a line: Solubility of the compound at pH 6.5 in fast state simulated intestinal fluid incubated for 16 hrs by HPLC analysis. The data set is classed as physicochemical. The conditions noted are these: fasted state simulated intestinal fluid.
Data set [6] in a line: Intrinsic clearance in rat hepatocytes after 60 mins by LC-MS/MS analysis. The data set is classed as ADME, cell-based, Hepatocyte. The conditions noted are these: 1 h.
Data set [7] is described as follows: Intrinsic clearance in dog hepatocytes incubated upto 45 mins by LC-MS/MS analysis. The data set is classed as ADME, cell-based, Canis lupus familiaris, Hepatocyte. Conditions: 0.75 h.
Data set [8] in a line: Intrinsic clearance in human hepatocytes measured after 120 mins by LC-MS/MS analysis. The data set is classed as ADME, cell-based, Hepatocyte. The conditions noted are these: 2 h.
Data set [9] in a line: Clearance in Wistar Han rat blood at 3.1 mg/kg, po or 1 mg/kg, iv measured upto 24 hrs by LC-MS/MS analysis. The data set is classed as ADME, organism-based. Conditions: whole blood. In outline: (§1)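 Male Wistar Han rats and beagle dogs were dosed iv as a 1 h infusion in DMSO with 10% (w/v) Kleptose HPB in saline (2%:98% or 5%:95% v/v). Oral doses were given in 1% (w/v) methylcellulose (400 cps) aqueous suspension. Oral values are means of n = 3 and iv values n = 1 unless otherwise noted.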

Data set [10] in a line: Unbound clearance in Wistar Han rat blood at 3.1 mg/kg, po or 1 mg/kg, iv measured upto 24 hrs by LC-MS/MS analysis. Conditions: in vivo. The data set is classed as ADME, organism-based. In outline:
as §1

A short description of data set [11]: Volume of distribution at steady state in Wistar Han rat at 3.1 mg/kg, po or 1 mg/kg, iv measured upto 24 hrs by LC-MS/MS analysis. The data set is classed as ADME, organism-based. Conditions: in vivo, read-out: Vdss. A digest of the protocol: as §1
The nature of data set [12]: Unbound volume of distribution at steady state in Wistar Han rat at 3.1 mg/kg, po or 1 mg/kg, iv measured upto 24 hrs by LC-MS/MS analysis. The conditions noted are these: in vivo. The data set is classed as ADME, organism-based. In outline: as §1
Data set [13] is described as follows: Half-life in Wistar Han rat at 3.1 mg/kg, po or 1 mg/kg, iv measured upto 24 hrs by LC-MS/MS analysis. The data set is classed as ADME, organism-based. The conditions noted are these: in vivo. In outline: as §1
The nature of data set [14]: Oral bioavailability in Wistar Han rat at 3.1 mg/kg measured upto 24 hrs by LC-MS/MS analysis. The conditions noted are these: in vivo. The data set is classed as ADME, organism-based. In outline: as §1
Data set [15] in a line: Unbound fraction in Wistar Han rat at 3.1 mg/kg, po or 1 mg/kg, iv measured upto 24 hrs by LC-MS/MS analysis. The data set is classed as ADME, organism-based. The conditions noted are these: in vivo.
Data set [16] can be described thus: Clearance in Beagle dog blood at 1.5 mg/kg, po or 0.4 mg/kg, iv measured upto 24 hrs by LC-MS/MS analysis. The data set is classed as ADME, organism-based, Canis lupus familiaris. The conditions noted are these: whole blood. In outline:
as §1

Data set [17] can be described thus: Unbound clearance in Beagle dog blood at 1.5 mg/kg, po or 0.4 mg/kg, iv measured upto 24 hrs by LC-MS/MS analysis. The data set is classed as ADME, organism-based, Canis lupus familiaris. Conditions: in vivo. In outline: as §1
Data set [18] can be described thus: Volume of distribution at steady state in Beagle dog at 1.5 mg/kg, po or 0.4 mg/kg, iv measured upto 24 hrs by LC-MS/MS analysis. The data set is classed as ADME, organism-based, Canis lupus familiaris. Conditions: in vivo, read-out: Vdss. In outline:
as §1

Data set [19] is described as follows: Unbound volume of distribution at steady state in Beagle dog at 1.5 mg/kg, po or 0.4 mg/kg, iv measured upto 24 hrs by LC-MS/MS analysis. The data set is classed as ADME, organism-based, Canis lupus familiaris. Conditions: in vivo. A digest of the protocol: as §1
A short description of data set [20]: Half-life in Beagle dog at 1.5 mg/kg, po or 0.4 mg/kg, iv measured upto 24 hrs by LC-MS/MS analysis. Conditions: in vivo. The data set is classed as ADME, organism-based, Canis lupus familiaris. A digest of the protocol: as §1
Data set [21] in a line: Oral bioavailability in Beagle dog at 1.5 mg/kg measured upto 24 hrs by LC-MS/MS analysis. The data set is classed as ADME, organism-based, Canis lupus familiaris. Conditions: in vivo. In outline:
as §1

Data set [22] is described as follows: Unbound fraction in Beagle dog at 1.5 mg/kg, po or 0.4 mg/kg, iv measured upto 24 hrs by LC-MS/MS analysis. The data set is classed as ADME, organism-based, Canis lupus familiaris. The conditions noted are these: in vivo.
Data set [23] can be described thus: Solubility of the compound in saline by CLND method. The data set is classed as physicochemical.
The nature of data set [24]: Clearance in Wistar Han rat blood at 2.9 mg/kg, po or 2.1 mg/kg, iv measured upto 24 hrs by LC-MS/MS analysis. The data set is classed as ADME, organism-based. The conditions noted are these: whole blood. In outline:
as §1

Data set [25] can be described thus: Volume of distribution at steady state in Wistar Han rat at 2.9 mg/kg, po or 2.1 mg/kg, iv measured upto 24 hrs by LC-MS/MS analysis. The data set is classed as ADME, organism-based. The conditions noted are these: in vivo, read-out: Vdss. A digest of the protocol: as §1
A short description of data set [26]: Half-life in Wistar Han rat at 2.9 mg/kg, po or 2.1 mg/kg, iv measured upto 24 hrs by LC-MS/MS analysis. The data set is classed as ADME, organism-based. Conditions: in vivo. In outline:
as §1

Data set [27] is described as follows: Oral bioavailability in Wistar Han rat at 2.9 mg/kg measured upto 24 hrs by LC-MS/MS analysis. The data set is classed as ADME, organism-based. Conditions: in vivo. In outline:
as §1

Another data set concerns the target Cytochrome P450 3A4 (Homo sapiens, UniProt P08684). As to the kind of experiment: Inhibition of CYP3A4 (unknown origin). The data set is classed as ADME.
The target in data set [28] is Voltage-gated inwardly rectifying potassium channel KCNH2 (Homo sapiens, UniProt Q12809). Description: Inhibition of hERG. The data set is classed as toxicity.
Chain of Voltage-gated inwardly rectifying potassium channel KCNH2 (Q12809 whole entry): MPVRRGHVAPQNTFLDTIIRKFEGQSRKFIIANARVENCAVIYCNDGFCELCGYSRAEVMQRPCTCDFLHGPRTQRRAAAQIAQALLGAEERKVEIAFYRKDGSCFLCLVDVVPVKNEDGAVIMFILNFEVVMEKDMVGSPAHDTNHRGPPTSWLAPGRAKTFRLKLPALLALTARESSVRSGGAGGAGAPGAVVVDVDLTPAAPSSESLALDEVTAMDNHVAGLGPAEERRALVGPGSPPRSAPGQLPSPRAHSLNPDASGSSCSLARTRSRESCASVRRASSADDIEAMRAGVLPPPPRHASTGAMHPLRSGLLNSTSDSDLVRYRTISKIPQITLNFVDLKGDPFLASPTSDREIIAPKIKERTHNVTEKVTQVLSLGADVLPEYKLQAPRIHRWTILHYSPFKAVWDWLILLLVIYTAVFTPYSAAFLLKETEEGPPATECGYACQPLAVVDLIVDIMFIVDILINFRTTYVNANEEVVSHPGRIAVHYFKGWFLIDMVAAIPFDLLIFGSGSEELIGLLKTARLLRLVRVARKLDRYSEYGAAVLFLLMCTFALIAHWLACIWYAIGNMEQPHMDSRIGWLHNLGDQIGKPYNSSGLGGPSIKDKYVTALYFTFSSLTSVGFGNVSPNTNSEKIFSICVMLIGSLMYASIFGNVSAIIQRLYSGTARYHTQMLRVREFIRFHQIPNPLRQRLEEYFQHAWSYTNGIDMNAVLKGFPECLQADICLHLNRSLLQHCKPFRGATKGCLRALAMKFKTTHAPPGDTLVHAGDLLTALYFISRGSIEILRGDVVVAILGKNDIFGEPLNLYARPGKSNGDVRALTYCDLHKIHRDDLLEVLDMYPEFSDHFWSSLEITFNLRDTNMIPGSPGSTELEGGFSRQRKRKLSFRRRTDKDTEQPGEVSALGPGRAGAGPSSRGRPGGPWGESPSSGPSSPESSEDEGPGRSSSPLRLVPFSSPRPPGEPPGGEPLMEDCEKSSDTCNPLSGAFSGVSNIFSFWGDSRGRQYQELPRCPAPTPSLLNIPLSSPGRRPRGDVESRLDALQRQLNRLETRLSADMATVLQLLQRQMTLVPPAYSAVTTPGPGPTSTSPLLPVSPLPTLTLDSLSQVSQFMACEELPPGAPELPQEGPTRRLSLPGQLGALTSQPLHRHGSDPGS

The structures appear in SMILES notation. ≈ marks a conversion by molar mass, not a printed value. Where only a bound is given, the exact number is not on record here.

Chain of Cytochrome P450 3A4 (P08684 whole entry): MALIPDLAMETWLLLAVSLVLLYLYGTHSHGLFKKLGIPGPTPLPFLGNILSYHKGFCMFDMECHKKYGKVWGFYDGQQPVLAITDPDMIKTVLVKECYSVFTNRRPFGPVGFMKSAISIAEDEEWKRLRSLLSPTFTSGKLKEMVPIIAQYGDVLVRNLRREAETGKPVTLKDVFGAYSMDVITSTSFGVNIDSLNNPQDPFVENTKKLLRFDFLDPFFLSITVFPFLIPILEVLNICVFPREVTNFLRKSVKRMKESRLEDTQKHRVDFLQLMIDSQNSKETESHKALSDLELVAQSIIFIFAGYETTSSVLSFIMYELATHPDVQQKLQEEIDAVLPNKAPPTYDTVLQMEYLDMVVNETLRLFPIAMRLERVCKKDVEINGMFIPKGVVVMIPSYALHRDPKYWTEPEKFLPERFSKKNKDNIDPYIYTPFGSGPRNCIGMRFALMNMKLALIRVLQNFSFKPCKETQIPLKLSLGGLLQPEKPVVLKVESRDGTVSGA

In general, IC50 refers to the concentration needed to halve the response being measured. A high value points to weaker potency. By chromatographic logD is commonly meant a lipophilicity value derived from retention on a column. The solubility is the concentration that dissolves in the medium under given conditions. Higher therefore signals much dissolved substance. Usually half-life stands for the time needed for the level to fall by half in the phase considered. Low readings indicate fast loss, high ones slow loss. Broadly, the bioavailability is dose-corrected exposure relative to a reference, in per cent. A higher bioavailability goes with good availability. Turning to `C[C@H]1C(=O)N(C)C=C(c2cn[nH]c2)c2cc([C@H](O)CO)ccc21`, the figures for the IC50 (in data set [1]; in [2]; against C-C motif chemokine 2) were 25.1 nM, 15.8 nM and 39.8 nM, respectively. The chromatographic logD in data set [3] was determined as 0.8. Also, in data set [4], the Papp is 0.8 ×10⁻⁶ cm/s. The solubility at 16 h in data set [5] was above 1000 µg/mL. Further, the CLH in data set [6] is below 0.8 mL/min/g; in [7], below 0.65 mL/min/g; in data set [8], 0.52 mL/min/g. The clearance in data set [9] worked out at 43 mL/min/kg. This compound also returned a CL free in [10] of 75 mL/min/kg. In [11], the Vd is 1 L/kg. The Vduss in data set [12] is 1.8 L/kg. The compound also gave a half-life in data set [13] of 24.6 min. Also, the bioavailability in [14] is 19%.

Turning to `C[C@H]1C(=O)N(C)C=C(c2cnn(C)c2)c2cc([C@H](O)CO)ccc21`, the IC50 was 31.6 nM in data set [1], 31.6 nM in data set [2] and 39.8 nM at C-C motif chemokine 2. In [3], this compound yielded a chromatographic logD of 1.3. Besides, the Papp in [4] was 3.1 ×10⁻⁶ cm/s. In addition, in data set [5], the solubility at 16 h was above 1000 µg/mL. Besides, the CLH in [6] was below 0.8 mL/min/g; in data set [7], 1.12 mL/min/g; in [8] it was below 0.45 mL/min/g. Also, the clearance in data set [9] amounted to 19 mL/min/kg; in [16], 45 mL/min/kg. In addition, the CL free was determined as 31 mL/min/kg in [10] and 87 mL/min/kg in data set [17]. Moreover, the Vd in data set [11] was determined as 1.1 L/kg; in [18], 1.7 L/kg. In addition, the Vduss in [12] was determined as 1.8 L/kg; in data set [19] it was 3.3 L/kg. Further, the half-life in data set [13] was 58.2 min; in data set [20], 30 min. The bioavailability in data set [14] stood at 66%; in data set [21], 39%. For the same compound, the Fu in [15] was 0.61; in [22], 0.52.

Usually solubility (kinetic) stands for the concentration staying in solution when a stock, usually in DMSO, is diluted into the medium. For the compound `CCOc1ccc2c(c1)C(c1cnn(C)c1)=CN(C)C(=O)[C@@H]2C`, the 50% inhibitory concentration (IC50) in data set [1] is 7.94 nM; in [2] it was 10 nM; against C-C motif chemokine 2, 20 nM. Moreover, the chromatographic logD in data set [3] was found to be 4.1. In [4], the Papp is 57 ×10⁻⁶ cm/s. Further, in [23], the kinetic solubility came to 143 µg/mL (≈ 459 µM). Moreover, the figures for the CLH in [6], in [7] and in data set [8] were 72.36 mL/min/g, below 0.65 mL/min/g and 9.14 mL/min/g, respectively.

`C[C@H]1C(=O)N(C)C=C(c2cn[nH]c2)c2cc([C@@H](O)CO)ccc21`: the IC50 is 39.8 nM in data set [1], 25.1 nM in [2] and 31.6 nM at C-C motif chemokine 2. The same compound came in with a chromatographic logD in [3] of 0.9. Also, in data set [4], the Papp is 0.7 ×10⁻⁶ cm/s. This compound yielded a solubility at 16 h in [5] of 417 µg/mL (≈ 1330 µM). The CLH was below 0.8 mL/min/g in data set [6] and below 0.45 mL/min/g in data set [8]. Besides, the clearance in data set [24] was 37 mL/min/kg. Also, the Vd in data set [25] turned out to be 1.5 L/kg. The compound further gave a half-life in [26] of 45.6 min. Moreover, the bioavailability in data set [27] amounted to 13%.

Regarding `COc1cc2c(cc1OC)[C@@H](C)C(=O)N(C)C=C2`, the IC50 in data set [1] was 631 nM; in data set [2] it was 158 nM; on Cytochrome P450 3A4, above 39800 nM; in data set [28], above 50100 nM. The chromatographic logD in data set [3] worked out at 3.4. In [4], the Papp turned out to be 89 ×10⁻⁶ cm/s. In [23], this compound returned a kinetic solubility of at least 139 µg/mL. Moreover, in data set [5], the solubility at 16 h is above 1000 µg/mL. The CLH in data set [6] was 6.35 mL/min/g; in data set [7], 2.64 mL/min/g; in [8], below 0.45 mL/min/g.
